In test [1] the target is Prothrombin (Bos taurus, UniProt P00735). Kind of test: Inhibitory activity against bovine thrombin.
The nature of test [2]: The compound was evaluated for the dose to double the control plasma APTT value in the human plasma. It counts as functional. The method in brief: (§1)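 Human blood was anticoagulated with one-tenth volume 3.8% trisodium citrate and centrifuged at 1300g for 20 min to give platelet-poor plasma. Plasma was spiked with compound at 0 to about 150 μM. It was activated 5 min at 37 °C with bovine cephalin (ellagic acid) reagent, and clotting was started with 20 mM CaCl2. Clot time was read on a coagulometer. Concentration doubling APTT was read from a concentration–APTT plot.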

The target of test [3] is T1, Prothrombin (Homo sapiens, UniProt P00734). Kind of test: Inhibitory activity against human thrombin.
Test [4] in a line: The compound was evaluated for the dose to double the control plasma APTT value in the human plasma. In kind it is functional. In short, it runs like this:
as §1

Test [5] addresses T1, Prothrombin. Kind of test: The compound was evaluated for the inhibitory activity against human thrombin. The method in brief:
(§2)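 Human thrombin (0.0625 U/mL final) in 0.05 M TRIS-HCl pH 8.4 with S-2238, started by enzyme. Absorbance slope at 405 nm was read over 30 s. A range-finding run at about 0.01–100 μM was followed by substrate at 3.125–100 μM with at least two inhibitor levels plus vehicle. DMSO was below 0.5%. Ki = [i]/(Kp/Km − 1) from double-reciprocal plots.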

The target of test [6] is T1, Prothrombin. The experiment in a line: The compound was evaluated for the inhibitory activity against human thrombin. In short, it runs like this: as §2

The source of these data is ChEMBL document CHEMBL1132465, “Design and synthesis of thrombin inhibitors: analogues of MD-805 with reduced stereogenicity and improved potency” (J Med Chem, 1999).

In test [1], `CC1CNc2c(cccc2S(=O)(=O)NC(CCCNC(=N)N)C(=O)N2CCC[C@@H](CCO)C2)C1` (some centres undefined) returned a Ki of 1350 nM. On to `CC1(C)CNc2c(cc(Cl)cc2S(=O)(=O)NC(CCCN=C(N)N)C(=O)N2CCC(CCOC(=O)C(C)(C)C)CC2)C1` (centres undefined), for which affinity in test [1] was put at a Ki of 56 nM. Besides, the IC200 in test [2] was 8.5 µM.

`CC1(C)CNc2c(cccc2S(=O)(=O)NC(CCCN=C(N)N)C(=O)N2CCC(CC(F)F)CC2)C1` (centres undefined): the affinity in test [3], expressed as Ki, was 6 nM. The compound also displayed an IC200 in test [4] of 1.5 µM. On to `CC(=O)NCCC1CCN(C(=O)C(CCCN=C(N)N)NS(=O)(=O)c2cccc3c2NCC(C)(C)C3)CC1` (centres undefined), for which the affinity in test [3] corresponds to a Ki of 43 nM. Besides, the IC200 in test [2] was determined as 2.15 µM. In the case of `CC(C)(c1ccccc1)c1cccc(S(=O)(=O)NC(CCCN=C(N)N)C(=O)N2CCC[C@H]2CO)c1` (some centres undefined), the Ki in test [1] amounted to 2900 nM. For `CC1CNc2c(cccc2S(=O)(=O)NC(CCCNC(=N)N)C(=O)N2CCc3ccccc3C2)C1` (centres undefined), in test [1], affinity was put at a Ki of 23 nM. Compared with the last compound, the Ki is about 130-fold lower. Still for that read-out and setting: the same measure for `CC1CNc2c(cccc2S(=O)(=O)NC(CCCNC(=N)N)C(=O)N2CCC(CCCO)CC2)C1` (centres undefined): 185 nM. The same measure, in the same setting: the figure for `CC1CNc2c(cccc2S(=O)(=O)NC(CCCN=C(N)N)C(=O)N2CCCC(O)C2)C1` (centres undefined) is 360 nM; for `CC1CNc2c(cccc2S(=O)(=O)NC(CCCN=C(N)N)C(=O)N2CCC(CCO)CC2)C1` (centres undefined) it is 52 nM. Consider `CC(=O)NCCC1CCN(C(=O)C(CCCN=C(N)N)NS(=O)(=O)c2cccc3c2NCC(C)C3)CC1` (centres undefined), for which the results for the Ki in test [1] and in test [5] were 45 nM and 66 nM, respectively. In test [4], this compound returned an IC200 of 1.8 µM. `CC1(C)CNc2c(cc(Cl)cc2S(=O)(=O)NC(CCCN=C(N)N)C(=O)N2CCC(CCF)CC2)C1` (centres undefined) returned a Ki in test [3] of 6.6 nM. In test [2], the IC200 came to 3.25 µM. In the case of `CC(C)(c1ccccc1)c1cccc(S(=O)(=O)NC(CCCNC(=N)N)C(=O)N2CCc3ccccc3C2)c1` (centres undefined), the Ki in test [1] was determined as 49 nM. As for `CC1CNc2c(cccc2S(=O)(=O)NC(CCCN=C(N)N)C(=O)N2CCCC[C@H]2CO)C1` (some centres undefined), the Ki in test [1] was 23 nM. With `CCC1CCN(C(=O)C(CCCN=C(N)N)NS(=O)(=O)c2cccc3c2NCC(C)C3)CC1` (centres undefined), affinity in test [1] was put at a Ki of 27 nM. In test [2], the IC200 came out at 6.27 µM.

For the compound `CC1CNc2c(cccc2S(=O)(=O)NC(CCCN=C(N)N)C(=O)N2CCC(CC(=O)O)CC2)C1` (centres undefined), the Ki in test [1] amounted to 2600 nM. This lies in the single-digit micromolar range. With `CC1CNc2c(cccc2S(=O)(=O)NC(CCCN=C(N)N)C(=O)N2CCC(CCOCCCC(=O)O)CC2)C1` (centres undefined), the affinity in test [1] corresponds to a Ki of 980 nM.

In turn, `CC1CNc2c(cccc2S(=O)(=O)NC(CCCN=C(N)N)C(=O)N2CCCC2)C1` (centres undefined) had a Ki in test [1] of 795 nM. In test [1], `CC1CNc2c(cccc2S(=O)(=O)NC(CCCNC(=N)N)C(=O)N2CCC(CO)CC2)C1` (centres undefined) displayed a Ki of 64 nM.

In test [1], `C[C@H]1CNc2c(cccc2S(=O)(=O)NC(CCCNC(=N)N)C(=O)N2CCC(CCO)CC2)C1` (some centres undefined) had a Ki of 46 nM. As to `CC1(C)CNc2c(cc(Cl)cc2S(=O)(=O)NC(CCCN=C(N)N)C(=O)N2CCC(CC(F)F)CC2)C1` (centres undefined), in test [3], the affinity, expressed as Ki, was 12.1 nM. Also, the IC200 in test [4] is 6 µM. In test [1], `CC1CNc2c(cccc2S(=O)(=O)NC(CCCN=C(N)N)C(=O)N2CCC(CCOC(=O)CC(=O)O)CC2)C1` (centres undefined) gave a Ki of 360 nM. Regarding `CC1CNc2c(cccc2S(=O)(=O)NC(CCCN=C(N)N)C(=O)N2CCCCC2CO)C1` (centres undefined), the Ki in test [1] is 64 nM. With `CC1CNc2c(cccc2S(=O)(=O)NC(CCCN=C(N)N)C(=O)N2CCC(CCC(=O)NCCC(=O)O)CC2)C1` (centres undefined), the Ki is 280 nM in test [6] and 310 nM in test [1]. `CC(C)(c1ccccc1)c1cccc(S(=O)(=O)NC(CCCNC(=N)N)C(=O)N2CCCC[C@H]2CO)c1` (some centres undefined) gave a Ki in test [1] of 3000 nM. For the compound `CC1CNc2c(cccc2S(=O)(=O)NC(CCCN=C(N)N)C(=O)N2CCC(CCOC(=O)CCC(=O)O)CC2)C1` (centres undefined), the affinity in test [1], expressed as Ki, was 34 nM. For the compound `CC1CNc2c(cccc2S(=O)(=O)NC(CCCN=C(N)N)C(=O)N2CCC(O)CC2)C1` (centres undefined), the affinity in test [1], expressed as Ki, was 5180 nM. With `CC1CNc2c(cccc2S(=O)(=O)NC(CCCN=C(N)N)C(=O)N2CCC(CCCl)CC2)C1` (centres undefined), the Ki was 19 nM in test [1] and 11 nM in test [5]. The same compound yielded an IC200 in test [2] of 2.7 µM.

In turn, `CC1CNc2c(cccc2S(=O)(=O)NC(CCCNC(=N)N)C(=O)N2Cc3ccccc3CC2CO)C1` (centres undefined) yielded a Ki in test [1] of 890 nM. In test [3], `CC1(C)CNc2c(cccc2S(=O)(=O)NC(CCCN=C(N)N)C(=O)N2CCC(CCF)CC2)C1` (centres undefined) had a Ki of 5.7 nM. The same compound registered an IC200 in test [4] of 2.1 µM. Turning to `CC1CNc2c(cccc2S(=O)(=O)NC(CCCN=C(N)N)C(=O)N2CCC(CCNC(=O)CCP(=O)(O)O)CC2)C1` (centres undefined), in test [1], the Ki was found to be 35200 nM.

In test [1], `CC1CNc2c(cccc2S(=O)(=O)NC(CCCN=C(N)N)C(=O)N2CCC(CCC(=O)O)CC2)C1` (centres undefined) displayed a Ki of 18400 nM. Against the preceding compound, the Ki is about 1.9-fold lower. In test [1], `CC1CNc2c(cccc2S(=O)(=O)NC(CCCNC(=N)N)C(=O)N2CCC(CCOC(=O)CCCC(=O)O)CC2)C1` (centres undefined) had a Ki of 170 nM. On to `CC1CNc2c(cccc2S(=O)(=O)NC(CCCN=C(N)N)C(=O)N2CCC[C@@H](CO)C2)C1` (some centres undefined), for which, in test [1], the affinity corresponds to a Ki of 1500 nM. In test [1], `N=C(N)NCCCC(NS(=O)(=O)c1cccc2c1NCCC2)C(=O)N1CCC(CCO)CC1` (centres undefined) had a Ki of 490 nM. Compared with the last compound, the Ki is about 3.1-fold lower. On the same count and under the same terms, the figure for `CC1CNc2c(cccc2S(=O)(=O)NC(CCCN=C(N)N)C(=O)N2CCC(CCNC(=O)CCC(=O)O)CC2)C1` (centres undefined) is 650 nM.

`CC1CNc2c(cccc2S(=O)(=O)NC(CCCN=C(N)N)C(=O)N2CCC[C@H]2CO)C1` (some centres undefined): the inhibitory constant (Ki) in test [1] came out at 80 nM. `CC1CNc2c(cccc2S(=O)(=O)NC(CCCN=C(N)N)C(=O)N2CCC(CCCCCCC(=O)O)CC2)C1` (centres undefined) registered a Ki in test [1] of 1980 nM.
